The target in data set [1] is Neuraminidase (Influenza A virus (A/Memphis/1/1971(H3N2)), UniProt P03471). Nature of the data set: Inhibition of influenza A virus (A/Chicken/Hebei/LZF/2014(H5N2)) Neuraminidase N2 in using 4-MUNANA as substrate preincubated for 10 mins followed by substrate addition and measured after 40 mins by fluorescence based assay.
Data set [2] can be described thus: Inhibition of influenza B virus (B/PHUKET/3073/2013)) Neuraminidase in using 4-MUNANA as substrate preincubated for 10 mins followed by substrate addition and measured after 40 mins by fluorescence based assay. A digest of the protocol: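 Influenza B/PHUKET/3073/2013 NA, in MES buffer at pH 6.5 with CaCl₂, was preincubated with inhibitor for 10 min at 37°C. MUNANA substrate was added for 40 min at 37°C, and the reaction was stopped with 0.2 M glycine-NaOH at pH 10.2. Fluorescence was read at ex 365 / em 455 nm minus substrate blanks. IC50 was taken from % inhibition curves, mean ± SD of three experiments.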

For data set [3], the system named is Influenza A virus. Nature of the data set: Antiviral activity against Influenza A virus (A/goose/Guangdong/SH7/2013(H5N1)) infected in CEF cells assessed as reduction in virus-induced cytopathic effect incubated for 48 hrs by CCK-8 assay. In kind it is functional, organism-based.
For data set [4], the system named is Influenza A virus. Nature of the data set: Antiviral activity against Influenza A virus (A/Chicken/Hebei/LZF/2014(H5N2)) infected in CEF cells assessed as reduction in virus-induced cytopathic effect incubated for 48 hrs by CCK-8 assay. The class given is functional, organism-based.
Data set [5] is described as follows: Cytotoxicity against chicken CEF cells assessed as reduction in cell viability incubated for 48 hrs by CCK8 assay. The class given is cell-based, Gallus gallus. A digest of the protocol: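 Mock-infected chicken embryo fibroblasts received 2-fold serial dilutions of compound in DMEM with 1% FBS for 48 h at 37°C under 5% CO₂. Viability was read by CCK-8 (90 min, A450).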

11 compounds from ChEMBL document CHEMBL4364245 (Eur J Med Chem, 2019) can be followed below.

Chain of Neuraminidase (Influenza A virus (A/Memphis/1/1971(H3N2)), UniProt P03471) (P03471 whole entry): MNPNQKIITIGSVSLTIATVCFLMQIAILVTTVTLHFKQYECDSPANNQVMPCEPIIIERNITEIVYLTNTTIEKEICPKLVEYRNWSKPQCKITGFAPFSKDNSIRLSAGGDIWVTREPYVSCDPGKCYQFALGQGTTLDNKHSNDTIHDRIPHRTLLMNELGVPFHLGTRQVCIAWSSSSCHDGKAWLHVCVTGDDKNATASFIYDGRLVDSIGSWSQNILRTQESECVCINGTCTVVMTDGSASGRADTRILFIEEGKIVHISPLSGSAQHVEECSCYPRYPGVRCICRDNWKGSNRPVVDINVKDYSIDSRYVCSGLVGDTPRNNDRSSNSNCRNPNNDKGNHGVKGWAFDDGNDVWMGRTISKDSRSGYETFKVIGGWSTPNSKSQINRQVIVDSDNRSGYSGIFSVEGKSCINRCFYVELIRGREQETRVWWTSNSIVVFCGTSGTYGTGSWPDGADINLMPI

In data set [1], `CCC(CC)O[C@@H]1C=C(C(=O)N[C@@H](C(=O)O)C(C)C)C[C@H](NCc2ccc(N3CCCC3)cc2)[C@H]1NC(C)=O` gave an IC50 of 2.41 µM.
Same read-out and setting: for `CCC(CC)O[C@@H]1C=C(C(=O)NCc2ccc(C(=O)O)cc2)C[C@H](NCc2ccc(N3CCCC3)cc2)[C@H]1NC(C)=O` the value was 4.7 µM; for `CCC(CC)O[C@@H]1C=C(C(=O)NCc2ccc(C(=O)O)cc2)C[C@H](NCc2ccc(Sc3ccccc3)cc2)[C@H]1NC(C)=O`, > 100 µM.
With `CCC(CC)O[C@@H]1C=C(C(=O)N[C@@H](C(=O)O)C(C)C)C[C@H](NCc2ccc(SC)cc2)[C@H]1NC(C)=O`, the IC50 in data set [2] was > 100 µM. Also, the concentration giving a half-maximal response (EC50) in the data set on Influenza A virus [3] was > 100 µM; in the data set on Influenza A virus [4], 26.6 µM. The CC50 at 48 h in data set [5] is > 200 µM.
Turning to `CCC(CC)O[C@@H]1C=C(C(=O)O)C[C@H](NCc2ccc(SC)cc2)[C@H]1NC(C)=O`, the half-maximal inhibitory concentration (IC50) was 8.34 µM in data set [1] and 7.97 µM in data set [2]. Besides, the EC50 in the data set on Influenza A virus [3] came out at 0.66 µM; in the data set with Influenza A virus [4], 0.48 µM. Besides, the CC50 at 48 h in data set [5] was > 200 µM.
Take `CCC(CC)O[C@@H]1C=C(C(=O)NCc2ccc(C(=O)O)cc2)C[C@H](NCc2ccc(N(CC)CC)cc2)[C@H]1NC(C)=O`: the IC50 in data set [1] came out at 13.3 µM.
In the case of `CCC(CC)O[C@@H]1C=C(C(=O)NCc2ccc(Cl)cc2)C[C@H](NCc2ccc(SC)cc2)[C@H]1NC(C)=O`, in data set [2], the half-maximal inhibitory concentration (IC50) is > 100 µM.
Compound `CCC(CC)O[C@@H]1C=C(C(=O)O)C[C@H](N)[C@H]1NC(C)=O` [OSELTAMIVIR CARBOXYLATE] had an IC50 in data set [2] of 0.037 µM. The EC50 came to 0.82 µM with Influenza A virus [3] and 0.17 µM with Influenza A virus [4]. The CC50 at 48 h in data set [5] is > 200 µM.
`CCC(CC)O[C@@H]1C=C(C(=O)N[C@@H](C(=O)O)C(C)C)C[C@H](NCc2ccc(Sc3ccccc3)cc2)[C@H]1NC(C)=O`: the IC50 in data set [1] and in data set [2] was > 100 µM each time.
`CCC(CC)O[C@@H]1C=C(C(=O)NCc2ccc(Cl)cc2)C[C@H](NCc2ccc(N3CCCC3)cc2)[C@H]1NC(C)=O` registered a concentration for half-maximal inhibition (IC50) in data set [1] of 0.94 µM. In addition, the EC50 with Influenza A virus [3] and in the data set on Influenza A virus [4] was > 100 µM in each case. The 50% cytotoxic concentration (CC50) at 48 h in data set [5] is 77.1 µM.
Compound `CCC(CC)O[C@@H]1C=C(C(=O)NCc2ccc(F)cc2)C[C@H](NCc2ccc(N3CCCC3)cc2)[C@H]1NC(C)=O` showed an IC50 in data set [1] of 48.4 µM.
